# Source: ChEMBL document CHEMBL3227981, “Studies on biologically active nucleosides and nucleotides. 5. Synthesis and antitumor activity of some 2,2'-anhydro-1-(3',5'-di-O-acyl-beta-D-arabinofuranosyl)cytosine salts and 2,2'-anhydro-1-(3'-O-acyl-beta-D-arabinofuranoxyl)cytosine 5'-phosphates” (J Med Chem, 1979)
# Assays:
# L1210 [1] = test: Antitumor activity against mouse L1210 cells allografted in BDF1 mouse assessed as increase of host life span at 6.25 mg/kg, ip qd for 5 days; type: functional; details: route intraperitoneal
# Method in brief: (§1)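 BDF1 mice were given 1×10^5 L1210 cells ip. Compound was dissolved or suspended in 0.9% NaCl with 0.1% HCO-60 and given ip daily for 5 days, starting 24 h after inoculation. Groups had 6–10 mice. ILS = (T/C − 1) × 100, from mean survival time of treated versus control mice, observed over 60 days.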
# [2] = Toxicity in ip dosed ICR mouse up to 3 weeks; type: organism-based; details: in vivo
# Method in brief: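 Maximum tolerated dose was set from a single ip injection into three female ICR mice weighing 20–21 g, followed by 3 weeks of observation.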
# L1210 [3] = test: Antitumor activity against mouse L1210 cells allografted in BDF1 mouse assessed as increase of host life span at 25 mg/kg, ip qd for 5 days; type: functional; details: route intraperitoneal; method in brief: as §1
# L1210 [4] = test: Antitumor activity against mouse L1210 cells allografted in BDF1 mouse assessed as increase of host life span at 100 mg/kg, po qd for 5 days; type: functional
# Method in brief: (§2)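 L1210 cells (1×10^5) were implanted ip in BDF1 mice. Oral dosing began 24 h later and ran once daily for 5 days, with compound in 0.9% saline containing 0.1% HCO-60 as solution or suspension. Six to ten mice per group. Percent ILS was (T/C − 1) × 100 on mean survival time, with a 30-day observation period.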
# L1210 [5] = test: Antitumor activity against mouse L1210 cells allografted in BDF1 mouse assessed as increase of host life span at 100 mg/kg, ip qd for 5 days; type: functional; details: route intraperitoneal; method in brief: as §1
# L1210 [6] = test: Antitumor activity against mouse L1210 cells allografted in BDF1 mouse assessed as increase of host life span at 200 mg/kg, po qd for 5 days; type: functional; method in brief: as §2
structure (smiles),measurement,setting,value
CCCCCCCCCCCCCCCC(=O)OC[C@H]1O[C@@H]2[C@H](Oc3nc(=N)ccn32)[C@@H]1OC(=O)CCCCCCCCCCCCCCC.Cl,Activity,L1210 [1],59%
same,MTD at 504 h,[2],750 mg/kg
same,Activity,L1210 [3],151.3%
same,Activity,L1210 [4],0%
same,Activity,L1210 [5],>528.2%
same,Activity,L1210 [6],22.5%
